Results from ChEMBL document CHEMBL4680221, “Discovery of pyrazole derivatives as cellular active inhibitors of histone lysine specific demethylase 5B (KDM5B/JARID1B)” (Eur J Med Chem, 2020).
Activity calls are given as the source filed them. The calls are words filed in the database; no cut-off is given here.

Columns and labels:
[1] = target: T1, Lysine-specific demethylase 5B (Homo sapiens, UniProt Q9UGL1); experiment: Inhibition of recombinant human N-terminal FLAG-tagged KDM5B expressed in Sf9 insect cells using biotin-H3K4me as substrate by ALPHA
T1 sequence (Q9UGL1 whole entry): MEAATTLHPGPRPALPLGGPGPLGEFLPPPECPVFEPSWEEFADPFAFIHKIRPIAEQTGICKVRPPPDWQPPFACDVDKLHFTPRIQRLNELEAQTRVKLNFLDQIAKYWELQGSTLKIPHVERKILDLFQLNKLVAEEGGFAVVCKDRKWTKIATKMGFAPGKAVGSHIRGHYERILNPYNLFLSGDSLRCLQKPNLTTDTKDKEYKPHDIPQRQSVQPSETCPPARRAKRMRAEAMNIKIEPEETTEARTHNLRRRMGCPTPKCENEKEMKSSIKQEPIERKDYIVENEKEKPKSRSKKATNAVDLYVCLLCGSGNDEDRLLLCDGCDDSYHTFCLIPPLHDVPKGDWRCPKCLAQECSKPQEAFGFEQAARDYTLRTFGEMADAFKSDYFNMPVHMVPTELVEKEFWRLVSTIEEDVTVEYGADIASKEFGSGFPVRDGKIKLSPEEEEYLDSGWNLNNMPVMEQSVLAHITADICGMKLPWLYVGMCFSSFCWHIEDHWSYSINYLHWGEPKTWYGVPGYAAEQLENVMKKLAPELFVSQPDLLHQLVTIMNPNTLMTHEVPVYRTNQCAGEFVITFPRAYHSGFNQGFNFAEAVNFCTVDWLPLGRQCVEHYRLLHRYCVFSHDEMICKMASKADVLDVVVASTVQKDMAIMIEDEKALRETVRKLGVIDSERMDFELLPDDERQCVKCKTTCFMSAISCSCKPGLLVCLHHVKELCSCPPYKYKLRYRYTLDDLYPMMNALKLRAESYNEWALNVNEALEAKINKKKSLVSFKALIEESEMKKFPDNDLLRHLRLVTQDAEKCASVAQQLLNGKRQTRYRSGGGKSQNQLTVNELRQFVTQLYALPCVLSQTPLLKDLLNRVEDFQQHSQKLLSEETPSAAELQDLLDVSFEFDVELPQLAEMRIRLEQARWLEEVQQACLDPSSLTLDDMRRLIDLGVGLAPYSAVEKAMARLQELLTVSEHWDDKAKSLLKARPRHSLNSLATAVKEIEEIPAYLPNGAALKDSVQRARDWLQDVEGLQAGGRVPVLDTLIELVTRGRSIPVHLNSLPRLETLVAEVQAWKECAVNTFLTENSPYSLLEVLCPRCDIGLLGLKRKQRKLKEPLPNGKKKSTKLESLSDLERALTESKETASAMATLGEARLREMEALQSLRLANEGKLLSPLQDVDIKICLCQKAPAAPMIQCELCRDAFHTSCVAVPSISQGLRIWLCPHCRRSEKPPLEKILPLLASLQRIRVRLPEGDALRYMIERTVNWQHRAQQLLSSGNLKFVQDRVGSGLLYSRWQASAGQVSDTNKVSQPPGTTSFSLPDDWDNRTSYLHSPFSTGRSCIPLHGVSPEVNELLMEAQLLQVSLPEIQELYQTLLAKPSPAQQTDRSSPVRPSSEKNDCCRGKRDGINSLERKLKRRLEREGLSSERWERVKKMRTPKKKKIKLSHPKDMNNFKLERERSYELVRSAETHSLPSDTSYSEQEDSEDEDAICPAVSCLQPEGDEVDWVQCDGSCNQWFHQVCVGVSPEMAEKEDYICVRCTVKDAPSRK
Summary of the method: (§1)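 ALPHA demethylase assay. Recombinant KDM5B (4 nM) was preincubated with compound, then biotin-H3K4me3 peptide (64 nM) was added. Buffer: 10 μM α-KG, 100 μM ascorbate, 50 μM (NH4)2Fe(SO4)2, 50 mM HEPES pH 7.5, 0.01% Tween 20, 0.1% BSA. Read-out used streptavidin donor and H3K4me1-2 antibody acceptor beads. Data were normalized to blank control and IC50 fitted.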

[2] = target: T1, Lysine-specific demethylase 5B; experiment: Inhibition of recombinant human N-terminal FLAG-tagged KDM5B expressed in Sf9 insect cells at 10 uM using biotin-H3K4me as substrate by ALPHA relative to control; summary of the method: as §1
MKN-45 [3] = experiment: Antiproliferative activity against human MKN-45 cells assessed as reduction in cell proliferation measured after 4 days by MTS assay; assay type: functional, cell-based; conditions: MKN-45, 96 h
Summary of the method: (§2)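 MKN45 cells were seeded at 3×10^3 cells per well and treated for 4 or 6 days, as indicated. Proliferation was read by MTS assay and IC50 derived. Three independent experiments, mean ± SD.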

MKN-45 [4] = experiment: Antiproliferative activity against human MKN-45 cells assessed as reduction in cell proliferation measured after 6 days by MTS assay; assay type: functional, cell-based; conditions: MKN-45, 144 h; summary of the method: as §2
[5] = Cytotoxicity against human GES1 cells assessed as reduction in cell proliferation at 100 uM by MTS assay relative to control; assay type: cell-based; conditions: read-out: Activity
Summary of the method: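 Normal human gastric epithelial GES-1 cells, seeded at 3×10^3 cells per well and exposed to 100 μM. Antiproliferation rate was read by MTS assay.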

MKN-45 [6] = experiment: Antimigratory activity in human MKN-45 cells at 20 uM measured up to 48 hrs by wound healing assay; assay type: functional, cell-based; conditions: time hrs <=48
Summary of the method: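 MKN45 cells were grown to confluence in 24 h, then scratched with a pipette tip and washed with PBS. Medium was changed to fresh medium with 2% FBS plus compound. The wound was photographed by microscope at 0, 6, 12, 24 and 48 h. Three independent experiments.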

MKN-45 [7] = experiment: Antimigratory activity in human MKN-45 cells at 20 uM measured after 24 hrs by transwell assay; assay type: functional, cell-based
[8] = target: T1, Lysine-specific demethylase 5B; experiment: Inhibition of KDM5B in human MKN-45 cells assessed as protein stabilization at 0.5 to 30 uM measured after 1 hr by cellular thermal shift assay; assay type: cell-based; conditions: dose 0.5-30 µM
Summary of the method: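 MKN45 cells (5×10^5) were treated with compound or DMSO for 1 h, washed in PBS and resuspended in PBS with protease inhibitors. Cells were heated at 46 °C for 3 min, then freeze-thawed three times in liquid nitrogen. KDM5B in the supernatant was measured by western blot with GAPDH control. Repeated three times.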

[9] = target: T1, Lysine-specific demethylase 5B; experiment: Inhibition of KDM5B in human MKN-45 cells assessed as increase in H3K4me2 accumulation at 20 uM measured after 5 days by Hoechst 33342 staining based immunofluorescence assay; assay type: cell-based; conditions: time 5.0 day
Summary of the method: (§3)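 MKN45 cells were seeded and left 24 h, then treated for 5 days. Cells were fixed in 4% paraformaldehyde, permeabilised with 0.1% Triton X-100 for 20 min and blocked with 5% BSA for 1 h. H3K4me2 or H3K4me3 primary antibody was applied at 4°C overnight, followed by Alexa Fluor 488 secondary and Hoechst 33342 (5 µg/mL) nuclear stain. Signal was quantified by high content imaging; three independent experiments.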

[10] = target: T1, Lysine-specific demethylase 5B; experiment: Inhibition of KDM5B in human MKN-45 cells assessed as increase in H3K4me3 accumulation at 20 uM measured after 5 days by Hoechst 33342 staining based immunofluorescence assay; assay type: cell-based; conditions: time 5.0 day; summary of the method: as §3
[11] = target: T1, Lysine-specific demethylase 5B; experiment: Inhibition of KDM5B in human MKN-45 cells assessed as increase in H3K4me2 accumulation at 20 uM measured after 5 days by Western blot analysis; assay type: cell-based; conditions: time 5.0 day
Summary of the method: (§4)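 MKN45 cells were treated for 5 days and lysed in RIPA buffer. About 30 µg protein was run on 10% SDS-PAGE and transferred to 0.2 µm nitrocellulose, then blocked with 5% milk in PBS for 2 h. Blots were probed for histone methylation marks with histone 3 as loading control and detected by ECL.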

[12] = target: T1, Lysine-specific demethylase 5B; experiment: Inhibition of KDM5B in human MKN-45 cells assessed as increase in H3K4me3 accumulation at 20 uM measured after 5 days by Western blot analysis; assay type: cell-based; conditions: time 5.0 day; summary of the method: as §4
[13] = target: T1, Lysine-specific demethylase 5B; experiment: Inhibition of KDM5B in human MKN-45 cells assessed as increase in H3K4me1 accumulation at 20 uM measured after 5 days by Western blot analysis; assay type: cell-based; conditions: time 5.0 day; summary of the method: as §4
MKN-45 [14] = experiment: Inhibition of KDM4 in human MKN-45 cells assessed as increase in H3K9me2 accumulation at 20 uM measured after 5 days by Western blot analysis; assay type: cell-based; conditions: time 5.0 day; summary of the method: as §4
MKN-45 [15] = experiment: Inhibition of KDM4 in human MKN-45 cells assessed as increase in H3K9me3 accumulation at 20 uM measured after 5 days by Western blot analysis; assay type: cell-based; conditions: time 5.0 day; summary of the method: as §4
MKN-45 [16] = experiment: Inhibition of KDM6 in human MKN-45 cells assessed as increase in H3K27me2 accumulation at 20 uM measured after 5 days by Western blot analysis; assay type: cell-based; conditions: time 5.0 day; summary of the method: as §4
MKN-45 [17] = experiment: Antiproliferative activity against human MKN-45 cells assessed as reduction in cell proliferation measured after 4 days by MTS assay relative to control; assay type: functional; parameters: scale not given: the % may be the effect or the level left; conditions: time 4 day; summary of the method: as §2
MKN-45 [18] = experiment: Antiproliferative activity against human MKN-45 cells assessed as reduction in cell proliferation measured after 6 days by MTS assay relative to control; assay type: functional; parameters: scale not given: the % may be the effect or the level left; conditions: time 6 day; summary of the method: as §2

## Cc1ccc(-n2cc(C(=O)NCCN3CCOCC3)c(-c3ccccc3)n2)cc1
[1]
  IC50: 851 nM
[2]
  inhibition: 66.8%

## O=C(NCCN1CCOCC1)c1cncc(-c2ccccc2)c1
[1]
  IC50: > 10000 nM
[2]
  inhibition: 42.5%

## Cc1ccc(-n2cc(C(=O)NCC(C)(C)N3CCOCC3)c(-c3ccccc3)n2)cc1
[1]
  IC50: 191 nM
[2]
  inhibition: 82.4%

## CC(C)c1c(-c2ccccc2)[nH]c2c(C#N)cnn2c1=O
[1]
  IC50: 10.5 nM
MKN-45 [3]
  IC50: 30300 nM
MKN-45 [4]
  IC50: 23800 nM
[5]
  inhibition at 100 µM: < 10%
MKN-45 [6]
  Activity: Active
MKN-45 [7]
  Activity: Active

## O=C(NCCN1CCOCC1)c1c[nH]nc1-c1ccccc1
[1]
  IC50: 5390 nM
[2]
  inhibition: 75.7%

## Cc1ccc(-c2nn(-c3ccc(C)cc3)cc2C(=O)N2CCN(CCN3CCCC3)CC2)cc1
[1]
  IC50: 851 nM
[2]
  inhibition: 76.5%

## O=C(NCCN1CCOCC1)c1cn(-c2ccccc2)nc1-c1ccncc1
[1]
  IC50: 237 nM
[2]
  inhibition: 81.3%

## O=C(NCCN1CCOCC1)c1cn(-c2ccccc2)nc1-c1ccc(Cl)cc1
[1]
  IC50: 572 nM
[2]
  inhibition: 72%

## O=C(NCC1(N2CCOCC2)CCCCC1)c1cn(-c2ccccc2)nc1-c1ccccc1
[1]
  IC50: > 10000 nM
[2]
  inhibition: -1.95%

## COC(=O)CCNC(=O)c1cn(-c2ccc(C)cc2)nc1-c1ccccc1
[1]
  IC50: 251 nM
[2]
  inhibition: 82.1%

## CCc1ccc(-n2cc(C(=O)NCCN3CCOCC3)c(-c3ccccc3)n2)cc1
[1]
  IC50: > 10000 nM
[2]
  inhibition: 20%

## Cc1cccc(-n2cc(C(=O)NCCN3CCOCC3)c(-c3ccccc3)n2)c1
[1]
  IC50: > 10000 nM
[2]
  inhibition: 20.9%

## CCc1ccc(-c2nn(-c3ccccc3)cc2C(=O)NCCN2CCOCC2)cc1
[1]
  IC50: 1350 nM
[2]
  inhibition: 45.3%

## CC(C)c1ccc(-n2cc(C(=O)NCCN3CCOCC3)c(-c3ccccc3)n2)cc1
[1]
  IC50: > 10000 nM
[2]
  inhibition: 14.8%

## COc1ccc(-n2nc(-c3ccccc3)nc2C(=O)NCC(C)(C)N2CCOCC2)cc1
[1]
  IC50: > 10000 nM
[2]
  inhibition: 28%
[8]
  inhibition: inactive
[9]
  inhibition: inactive
[10]
  inhibition: inactive
[11]
  inhibition: inactive
[12]
  inhibition: inactive
[13]
  inhibition: inactive
MKN-45 [14]
  inhibition: inactive
MKN-45 [15]
  inhibition: inactive
MKN-45 [16]
  inhibition: inactive
MKN-45 [17]
  Activity: 10.32%
MKN-45 [18]
  Activity: 13.24%
MKN-45 [6]
  Activity: inactive
MKN-45 [7]
  Activity: inactive

## CC(C)(CNC(=O)c1cn(-c2ccccc2)nc1-c1ccccc1)N1CCN(c2ccccc2)CC1
[1]
  IC50: 200 nM
[2]
  inhibition: 92.3%

## Cc1cncc(C(=O)NCCN2CCOCC2)c1
[1]
  IC50: > 10000 nM
[2]
  inhibition: 33.6%

## COc1ccc(-n2cc(C(=O)NCCN3CCOCC3)c(-c3ccccc3)n2)cc1
[1]
  IC50: 108 nM
[2]
  inhibition: 93%

## COc1ccccc1-n1cc(C(=O)NCC(C)(C)N2CCOCC2)c(-c2ccccc2)n1
[1]
  IC50: 93.2 nM
[2]
  inhibition: 92.3%

## Cc1n[nH]cc1C(=O)NCCN1CCOCC1
[1]
  IC50: > 10000 nM
[2]
  inhibition: 21.5%

## COc1ccc(-c2nn(-c3ccccc3)cc2C(=O)NCCN2CCOCC2)cc1
[1]
  IC50: 238 nM
[2]
  inhibition: 82.3%

## CC(C)c1ccc(-c2nn(-c3ccccc3)cc2C(=O)NCCN2CCOCC2)cc1
[1]
  IC50: > 10000 nM
[2]
  inhibition: -5.81%

## Cc1ccc(-n2nc(-c3ccccc3)nc2C(=O)NCC(C)(C)N2CCOCC2)cc1
[1]
  IC50: > 10000 nM
[2]
  inhibition: 28.9%

## CC(C)N(CCNC(=O)c1cn(-c2ccccc2)nc1-c1ccccc1)C(C)C
[1]
  IC50: 2240 nM
[2]
  inhibition: 67%

## O=C(NCCN1CCOCC1)c1cn(-c2ccccc2)nc1-c1cccs1
[1]
  IC50: 335 nM
[2]
  inhibition: 75.4%

## O=C(NCCN1CCOCC1)c1cn(-c2ccc(Cl)cc2)nc1-c1ccccc1
[1]
  IC50: > 10000 nM
[2]
  inhibition: 8.69%

## CC(C)(CNC(=O)c1cn(-c2ccc(Cl)cc2)nc1-c1ccccc1)N1CCOCC1
[1]
  IC50: 541 nM
[2]
  inhibition: 62%

## Cc1ccccc1-n1cc(C(=O)NCCN2CCOCC2)c(-c2ccccc2)n1
[1]
  IC50: > 10000 nM
[2]
  inhibition: -7.78%

## Cc1ccc(NC(=O)c2cn(-c3ccc(C)cc3)nc2-c2ccccc2)cc1
[1]
  IC50: 323 nM
[2]
  inhibition: 79.5%

## COc1ccc(-n2cc(C(=O)N3CCN(CCN4CCCC4)CC3)c(-c3ccccc3)n2)cc1
[1]
  IC50: > 10000 nM
[2]
  inhibition: 17.2%

## Cc1ccc(-n2cc(C(=O)N3CCN(CCN4CCCC4)CC3)c(-c3ccccc3)n2)cc1
[1]
  IC50: 73 nM
[2]
  inhibition: 94.2%

## O=C(c1cn(-c2ccccc2)nc1-c1ccccc1)N1CCN(CCN2CCCC2)CC1
[1]
  IC50: 232 nM
[2]
  inhibition: 86.6%

## Cc1ccccc1-c1nn(-c2ccccc2)cc1C(=O)NCCN1CCOCC1
[1]
  IC50: > 10000 nM
[2]
  inhibition: 9.25%

## O=C(NCCN1CCOCC1)c1cn(-c2ccccc2)nc1-c1ccccc1
[1]
  IC50: 310 nM
[2]
  inhibition: 76.4%

## C#CCNC(=O)c1cn(-c2ccccc2)nc1-c1ccccc1
[1]
  IC50: 348 nM
[2]
  inhibition: 84.6%
